Experimental data reported in ChEMBL document CHEMBL1125346, “Guanidinophenyl-substituted enol lactones as selective, mechanism-based inhibitors of trypsin-like serine proteases” (J Med Chem, 1992).

Columns and labels:
[1] = target: T1, Serine protease 1 (Bos taurus) (UniProt P00760); test: Second order rate constant against trypsin
T1 sequence (whole entry): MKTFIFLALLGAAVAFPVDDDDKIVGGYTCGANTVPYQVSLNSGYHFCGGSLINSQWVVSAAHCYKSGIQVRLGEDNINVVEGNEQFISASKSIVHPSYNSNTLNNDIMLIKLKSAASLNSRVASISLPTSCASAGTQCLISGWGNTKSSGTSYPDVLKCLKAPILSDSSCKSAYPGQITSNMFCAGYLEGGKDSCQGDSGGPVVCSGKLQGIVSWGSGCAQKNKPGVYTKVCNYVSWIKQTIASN
Method in brief: (§1)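 Competitive substrate assay: lactone (DMSO, final 10% v/v) and chromogenic substrate combined in buffer, enzyme added, absorbance followed to steady state. Turnover-corrected semilog plot gives kobs; I0 vs I0/kobs replot (eq 6) with separately determined Km yields Ki and ka. Where no burst was seen, Ki was estimated from Km(app) replots using 15-s initial velocities. Buffers and substrates as in incubation assay.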

[2] = target: T2, Neutrophil elastase (Homo sapiens) (UniProt P08246); test: Time to reach maximum percent inhibition by the compound was determined against human neutrophil elastase HNE(66 nM); type: functional
T2 sequence (whole entry): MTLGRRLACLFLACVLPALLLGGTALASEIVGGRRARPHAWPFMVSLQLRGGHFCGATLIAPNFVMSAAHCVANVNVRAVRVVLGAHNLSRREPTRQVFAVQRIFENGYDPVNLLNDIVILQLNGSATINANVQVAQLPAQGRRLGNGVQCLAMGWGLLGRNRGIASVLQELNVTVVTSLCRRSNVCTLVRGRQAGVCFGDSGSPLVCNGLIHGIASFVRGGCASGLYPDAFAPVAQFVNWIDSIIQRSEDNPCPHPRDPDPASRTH
Method in brief: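 HNE was incubated with excess lactone in 10% final DMSO. Aliquots drawn during 2 h went into MeO-Suc-Ala-Ala-Pro-Val-pNA (150 μM) in 0.1 M phosphate, 0.5 M NaCl, pH 7.4, read at 410 nm. Activity was set relative to a lactone-free control, and the time (min) to peak inhibition was noted.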

[3] = Ratio of initial inhibitor concentration to initial t-PA concentration
Method in brief: (§2)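 Ratio I0/E0 of lactone to enzyme in the 2-h incubation assay; lactone added from DMSO stock to buffered enzyme (final 10% DMSO).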

[4] = target: T2, Neutrophil elastase (Homo sapiens); test: Time for which maximum percent inhibition persists was determined against human neutrophil elastase HNE(66 nM); type: functional
Method in brief: (§3)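 Enzyme incubated with excess lactone added from DMSO stock (final 10% DMSO); aliquots over 2 h diluted into substrate: chymotrypsin Suc-AAPF-pNA 315 µM, pH 7.2, 410 nm; t-PA Spectrozyme t-PA 0.2 mM, Tris-imidazole pH 8.4, 405 nm; HNE MeO-Suc-AAPV-pNA 150 µM, pH 7.4, 410 nm; plasmin Ts-GPK-pNA 157.4 µM, pH 7.8, 404 nm; thrombin Ts-GPR-pNA 75 µM, pH 8.0, 408 nm; trypsin Z-VGR-pNA 155 µM, pH 7.2, 404 nm. Activity given relative to a no-lactone control. Some runs used a 10-min substrate-free delay after dilution. ∞ means no recovery over 2 h.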

[5] = target: Tissue-type plasminogen activator (Homo sapiens) (UniProt P00750); test: Maximum percent inhibition persists was determined against Tissue plasminogen activator (19.4 nM); method in brief: as §3
Chain of Tissue-type plasminogen activator (Homo sapiens) (P00750 36-562 limits assumed): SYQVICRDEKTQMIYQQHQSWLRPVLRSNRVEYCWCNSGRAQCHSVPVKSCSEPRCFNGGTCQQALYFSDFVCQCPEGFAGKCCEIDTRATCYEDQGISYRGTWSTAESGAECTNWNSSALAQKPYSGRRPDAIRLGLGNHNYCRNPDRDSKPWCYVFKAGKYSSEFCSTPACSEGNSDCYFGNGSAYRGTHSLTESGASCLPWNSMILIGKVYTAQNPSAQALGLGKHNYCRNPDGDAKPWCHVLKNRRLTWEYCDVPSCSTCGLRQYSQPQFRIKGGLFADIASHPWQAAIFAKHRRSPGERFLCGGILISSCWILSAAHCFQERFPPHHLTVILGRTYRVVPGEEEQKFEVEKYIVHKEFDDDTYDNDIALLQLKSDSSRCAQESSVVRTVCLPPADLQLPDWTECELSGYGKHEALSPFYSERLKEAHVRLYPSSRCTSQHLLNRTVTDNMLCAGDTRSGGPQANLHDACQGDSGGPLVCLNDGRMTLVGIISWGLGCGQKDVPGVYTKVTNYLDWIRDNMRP

[6] = target: Plasminogen (Homo sapiens) (UniProt P00747); test: Maximum percent inhibition by the compound was determined against plasmin(625 nM); method in brief: as §3
Chain of Plasminogen (Homo sapiens) (P00747 97-580 limits assumed): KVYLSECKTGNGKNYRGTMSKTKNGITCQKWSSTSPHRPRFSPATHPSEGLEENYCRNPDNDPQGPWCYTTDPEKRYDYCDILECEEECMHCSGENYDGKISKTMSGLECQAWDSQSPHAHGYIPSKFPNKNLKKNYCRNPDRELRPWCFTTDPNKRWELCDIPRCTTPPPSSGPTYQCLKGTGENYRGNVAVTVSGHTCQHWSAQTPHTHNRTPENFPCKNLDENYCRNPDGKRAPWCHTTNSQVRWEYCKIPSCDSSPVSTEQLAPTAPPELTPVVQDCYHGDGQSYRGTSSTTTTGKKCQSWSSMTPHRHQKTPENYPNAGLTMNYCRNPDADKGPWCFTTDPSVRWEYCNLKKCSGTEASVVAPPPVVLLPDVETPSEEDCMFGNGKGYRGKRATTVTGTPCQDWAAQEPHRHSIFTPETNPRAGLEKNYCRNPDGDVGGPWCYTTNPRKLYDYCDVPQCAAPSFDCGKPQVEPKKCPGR
Chain of Plasminogen (Homo sapiens) (P00747 581-810 limits assumed): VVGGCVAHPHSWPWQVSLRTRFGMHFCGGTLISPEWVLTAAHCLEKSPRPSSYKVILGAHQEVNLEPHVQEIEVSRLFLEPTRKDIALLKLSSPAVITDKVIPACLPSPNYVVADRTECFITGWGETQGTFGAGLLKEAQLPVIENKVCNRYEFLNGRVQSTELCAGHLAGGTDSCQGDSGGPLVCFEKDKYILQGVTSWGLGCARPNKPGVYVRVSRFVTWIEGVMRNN

[7] = target: Prothrombin (Homo sapiens) (UniProt P00734); test: Maximum percent inhibition by the compound was determined against thrombin (1.93 nM); method in brief: as §3
[8] = target: Chymotrypsinogen A (Bos taurus) (UniProt P00766); test: Maximum percent inhibition by the compound was determined against Chymotrypsinogen (17 nM); method in brief: as §3
[9] = Ratio of initial inhibitor concentration to initial trypsin concentration; method in brief: as §2
[10] = target: T3, Urokinase-type plasminogen activator (Homo sapiens, UniProt P00749)
[11] = target: Prothrombin (Homo sapiens) (UniProt P00734); test: Time for which maximum percent inhibition persists was determined against thrombin (1.93 nM); type: functional; method in brief: as §3
[12] = target: T1, Serine protease 1 (Bos taurus); test: Acylation rate constant against trypsin; method in brief: as §1
[13] = target: Tissue-type plasminogen activator (Homo sapiens) (UniProt P00750); test: Time for which maximum percent inhibition persists was determined against Tissue plasminogen activator (19.4 nM); type: functional; method in brief: as §3
[14] = target: Plasminogen (Homo sapiens) (UniProt P00747); test: Time for which maximum percent inhibition persists was determined against plasmin(625 nM); * =no enzyme activity was recovered over 2 h; type: functional; method in brief: as §3
[15] = target: T1, Serine protease 1 (Bos taurus); test: Maximum percent inhibition by the compound was determined against trypsin (14.6 nM); method in brief: as §3
[16] = target: Prothrombin (Homo sapiens) (UniProt P00734); test: Time to reach maximum percent inhibition by the compound was determined against thrombin (1.93 nM); type: functional
Method in brief: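 Thrombin was incubated with excess lactone (DMSO, 10% final). Aliquots over 2 h were diluted into Ts-Gly-Pro-Arg-pNA (75 μM) in 0.05 M phosphate, 0.01 M EDTA, 10 g/L PEG 8000, 10 mg/L aprotinin, pH 8.0, and read at 408 nm against a no-lactone control. Time to maximal inhibition was recorded.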

[17] = target: Chymotrypsinogen A (Bos taurus) (UniProt P00766); test: Time to reach maximum percent inhibition by the compound was determined against alpha-chymotrypsin (17 nM); type: functional
Method in brief: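 α-Chymotrypsin with excess lactone (DMSO, 10% final) was sampled over 2 h into Suc-Ala-Ala-Pro-Phe-pNA (315 μM) in 0.2 M phosphate, pH 7.2. Absorbance at 410 nm gave the remaining activity versus a control without lactone. Minutes to maximal inhibition were taken.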

[18] = Ratio of initial inhibitor concentration to initial thrombin concentration; method in brief: as §2
[19] = target: T3, Urokinase-type plasminogen activator; remark: listed apart in the source
[20] = Ratio of initial inhibitor concentration to initial Plasmin concentration; method in brief: as §2
[21] = target: Tissue-type plasminogen activator (Homo sapiens) (UniProt P00750); test: Time to reach maximum percent inhibition by the compound was determined against Tissue plasminogen activator (19.4 nM); type: functional
Method in brief: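 Tissue plasminogen activator was exposed to excess lactone (10% final DMSO). Over 2 h, aliquots were diluted into Spectrozyme t-PA (0.2 mM) in Tris-imidazole, I 0.3, pH 8.4. Hydrolysis at 405 nm gave residual activity relative to an enzyme-only control. The time (min) to reach maximal percent inhibition was recorded.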

[22] = target: Plasminogen (Homo sapiens) (UniProt P00747); test: Substrate binding constant against plasmin; method in brief: as §1
[23] = Ratio of initial inhibitor concentration to initial urokinase concentration; method in brief: as §2
[24] = target: T2, Neutrophil elastase (Homo sapiens); test: Maximum percent inhibition by the compound was determined against human neutrophil elastase HNE(66 nM); method in brief: as §3
[25] = Ratio of initial inhibitor concentration to initial HNE concentration; method in brief: as §2
[26] = Ratio of initial inhibitor concentration to initial Chymotrypsinogen concentration; method in brief: as §2
[27] = target: T3, Urokinase-type plasminogen activator; test: Substrate binding constant against Urokinase
[28] = target: Chymotrypsinogen A (Bos taurus) (UniProt P00766); test: Time for which maximum percent inhibition persists was determined against alpha-chymotrypsin (17 nM); type: functional; method in brief: as §3
[29] = target: Plasminogen (Homo sapiens) (UniProt P00747); test: Time to reach maximum percent inhibition by the compound was determined against plasmin(625 nM); type: functional
Method in brief: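 Plasmin plus excess lactone (10% final DMSO) was sampled over 2 h into Ts-Gly-Pro-Lys-pNA (157.4 μM) in 0.05 M phosphate, pH 7.8. The slope at 404 nm, relative to an enzyme-only control, gave residual activity. Minutes needed to reach maximal inhibition were reported.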

[30] = target: Plasminogen (Homo sapiens) (UniProt P00747); test: Second order rate constant against plasmin; method in brief: as §1
[31] = target: T3, Urokinase-type plasminogen activator; remark: listed apart in the source
[32] = target: Plasminogen (Homo sapiens) (UniProt P00747); test: Acylation rate constant against plasmin; method in brief: as §1
Serine protease 1 = target: T4, Serine protease 1 (Bos taurus, UniProt P00760); test: Decylation rate constant against trypsin
T4 sequence (P00760 whole entry): T1 sequence (whole entry)
Method in brief: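 Trypsin incubated 30–45 min with excess lactone (same I0/E0 as incubation assay). Free inhibitor removed by two 1-h centrifugations at 0 °C. Activity recovery followed at room temperature against an inhibitor-free control carried through the same treatment; kd is the slope of ln remaining activity vs time. Substrate Z-Val-Gly-Arg-pNA 155 µM, 0.2 M phosphate pH 7.2, 404 nm.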

`N=C(N)Nc1ccc(C2CC(=O)O/C(=C/I)C2)cc1` (stereo not drawn) gave a Rate [1] of 0.13 ka/Ks, a TIME [2] of 0.25 h and a Ratio [3] of 100 Io/Eo. For the same molecule, the TIME [4] was 0.25 h, the inhibition [5] was 22% and the inhibition [6] was 97%. It also gave an inhibition [7] of 38%, an inhibition [8] of 47% and a Ratio [9] of 86 Io/Eo. It also gave a Rate [10] of 0.33 ka/Ks, a TIME [11] of 0 h and a Ka [12] of 0.54 min⁻¹. The TIME [13] was 0.25 h, the TIME [14] was “No enzyme activity” and the inhibition [15] was 99%. For the same molecule, the TIME [16] was 1.5 h, the TIME [17] was 0 h and the Ratio [18] was 518 Io/Eo. It also gave a Ks [19] of 7.83 µM, a Ratio [20] of 16 Io/Eo and a TIME [21] of 0 h. The Ks [22] was 11 µM, the Ratio [23] was 50 Io/Eo and the inhibition [24] was 67%. The Ratio [25] was 36 Io/Eo, the Ratio [26] was 118 Io/Eo and the Ks [27] was 7.83 µM. For the same molecule, the TIME [28] was 0.25 h, the TIME [29] was 1 h and the Rate [30] was 0.9 ka/Ks. For the same molecule, the Ka [31] was 2.61 min⁻¹, the Ka [32] was 11 min⁻¹ and the Kd (Serine protease 1) was 0.00033 s⁻¹.
